Results from ChEMBL document CHEMBL5108018, “Discovery of MDM2-p53 and MDM4-p53 protein-protein interactions small molecule dual inhibitors” (Eur J Med Chem, 2022).
Each block holds one compound with its values, some of them ahead of it. Active and inactive are the calls of the source. No cut-off for these calls is given here.

Experiments:
[1] = biological target: Tumour suppressor p53/oncoprotein Mdm2 (Homo sapiens, UniProt P04637+Q00987); experiment: Inhibition of MDM2/p53 interaction in human U-87 MG cells preincubated for 10 mins under shaking condition and measured after 1.5 hrs by immuno-enzymatic assay; assay type: cell-based
Sequence of Tumour suppressor p53/oncoprotein Mdm2 (P04637 whole entry): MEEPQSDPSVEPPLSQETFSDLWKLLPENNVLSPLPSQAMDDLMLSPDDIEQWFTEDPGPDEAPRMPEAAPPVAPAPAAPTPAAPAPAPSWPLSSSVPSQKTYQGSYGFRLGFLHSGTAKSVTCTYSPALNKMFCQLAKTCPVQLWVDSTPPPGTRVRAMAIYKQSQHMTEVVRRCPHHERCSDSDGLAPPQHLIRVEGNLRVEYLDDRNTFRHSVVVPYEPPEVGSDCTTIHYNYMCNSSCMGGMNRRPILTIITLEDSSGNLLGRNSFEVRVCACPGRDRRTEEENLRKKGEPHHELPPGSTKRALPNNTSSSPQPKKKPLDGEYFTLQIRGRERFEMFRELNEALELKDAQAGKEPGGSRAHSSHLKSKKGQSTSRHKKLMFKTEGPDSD
Sequence of Tumour suppressor p53/oncoprotein Mdm2 (Q00987 whole entry): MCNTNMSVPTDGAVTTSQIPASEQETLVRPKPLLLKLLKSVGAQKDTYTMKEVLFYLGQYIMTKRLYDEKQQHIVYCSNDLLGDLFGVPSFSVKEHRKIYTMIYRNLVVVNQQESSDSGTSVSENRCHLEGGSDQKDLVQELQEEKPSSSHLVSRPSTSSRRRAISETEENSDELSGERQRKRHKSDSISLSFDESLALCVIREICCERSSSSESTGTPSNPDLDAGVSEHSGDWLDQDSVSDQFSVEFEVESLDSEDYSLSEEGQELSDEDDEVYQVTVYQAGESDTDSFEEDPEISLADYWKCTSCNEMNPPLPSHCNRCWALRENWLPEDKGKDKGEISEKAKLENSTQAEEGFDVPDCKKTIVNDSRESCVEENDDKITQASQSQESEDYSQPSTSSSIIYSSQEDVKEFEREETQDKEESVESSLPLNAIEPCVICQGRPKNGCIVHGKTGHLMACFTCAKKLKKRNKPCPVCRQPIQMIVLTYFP

[2] = biological target: Tumour suppressor protein p53/Mdm4 (Homo sapiens, UniProt O15151+P04637); experiment: Inhibition of MDM4/p53 interaction in human SH-SY5Y cells preincubated for 10 mins under shaking condition and measured after 1.5 hrs by immuno-enzymatic assay; assay type: cell-based
Sequence of Tumour suppressor protein p53/Mdm4 (P04637 whole entry): as the sequence (P04637 whole entry) above
Sequence of Tumour suppressor protein p53/Mdm4 (O15151 whole entry): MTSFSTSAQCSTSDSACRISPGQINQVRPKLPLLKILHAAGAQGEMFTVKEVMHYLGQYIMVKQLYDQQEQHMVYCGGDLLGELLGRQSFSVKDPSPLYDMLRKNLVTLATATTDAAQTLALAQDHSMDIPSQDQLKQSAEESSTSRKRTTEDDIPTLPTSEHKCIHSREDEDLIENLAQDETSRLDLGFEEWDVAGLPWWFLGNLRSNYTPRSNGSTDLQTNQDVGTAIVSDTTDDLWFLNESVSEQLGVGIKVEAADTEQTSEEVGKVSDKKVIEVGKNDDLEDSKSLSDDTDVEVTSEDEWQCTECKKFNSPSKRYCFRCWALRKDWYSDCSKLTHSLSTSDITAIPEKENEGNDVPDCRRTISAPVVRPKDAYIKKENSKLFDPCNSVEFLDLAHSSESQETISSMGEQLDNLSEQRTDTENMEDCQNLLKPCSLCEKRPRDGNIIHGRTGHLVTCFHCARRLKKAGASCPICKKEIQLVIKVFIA

LNCaP = experiment: Antiproliferative activity against human LNCaP cells harboring wild type p53 overexpressing MDM2/4 assessed as inhibition of cell growth incubated for 96 hrs by MTS assay; assay type: functional, cell-based
How it was run: (§1)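 MTS viability: cells seeded 1×10^4/well (HCT116), 3×10^3/well (SJSA-1, LNCaP), 5×10^3/well (MCF-7), treated ~24 h after plating with DMSO-stock compounds serially diluted in medium (final DMSO ≤0.1%). Ten or more concentrations over 1–100 µM, duplicates, ≥3 independent runs. Exposure 48 h (HCT116), 72 h (MCF-7), 96 h (SJSA-1, LNCaP). MTS 0.5 mg/mL added for 15–30 min, A490. IC50 from four-parameter variable-slope fit.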

SJSA-1 [3] = experiment: Antiproliferative activity against human SJSA-1 cells harboring wild type p53 overexpressing MDM2/4 assessed as inhibition of cell growth incubated for 96 hrs by MTS assay; assay type: functional, cell-based; details: SJSA-1, 96 h; how it was run: as §1
HCT-116 = experiment: Antiproliferative activity against human HCT-116 cells harboring wild type p53 overexpressing MDM2 assessed as inhibition of cell growth incubated for 48 hrs by MTS assay; assay type: functional, cell-based; details: HCT-116, 48 h; how it was run: as §1
MCF7 = experiment: Antiproliferative activity against human MCF7 cells harboring wild type p53 overexpressing MDM2/4 assessed as inhibition of cell growth incubated for 72 hrs by MTS assay; assay type: functional, cell-based; details: MCF7, 72 h; how it was run: as §1
SJSA-1 [4] = experiment: Induction of cell cycle arrest in human SJSA-1 cells assessed as accumulation of cells at G2/M phase at 22.5 uM incubated for 96 hrs by RNaseA/PI staining based flow cytometry analysis (reference value: 17.24 %); assay type: functional
SJSA-1 [5] = experiment: Induction of apoptosis in human SJSA-1 cells assessed as viable cells at 15 uM incubated for 96 hrs by Annexin V-FITC/7-AAD staining based flow cytometric analysis (reference value: 99.2%); assay type: functional; details: read-out: Activity
SJSA-1 [6] = experiment: Induction of cell cycle arrest in human SJSA-1 cells assessed as accumulation of cells at S phase at 22.5 uM incubated for 96 hrs by RNaseA/PI staining based flow cytometry analysis (reference value: 25.88 %); assay type: functional
SJSA-1 [7] = experiment: Induction of apoptosis in human SJSA-1 cells assessed as viable cells at 22.5 uM incubated for 96 hrs by Annexin V-FITC/7-AAD staining based flow cytometric analysis (reference value: 99.2%); assay type: functional; details: read-out: Activity
SJSA-1 [8] = experiment: Induction of cell cycle arrest in human SJSA-1 cells assessed as accumulation of cells at G0/G1 phase at 22.5 uM incubated for 96 hrs by RNaseA/PI staining based flow cytometry analysis (reference value: 57.09 %); assay type: functional
SJSA-1 [9] = experiment: Induction of cell cycle arrest in human SJSA-1 cells assessed as accumulation of cells at G0/G1 phase at 15 uM incubated for 96 hrs by RNaseA/PI staining based flow cytometry analysis (reference value: 57.09 %); assay type: functional
SJSA-1 [10] = experiment: Induction of cell cycle arrest in human SJSA-1 cells assessed as accumulation of cells at S phase at 15 uM incubated for 96 hrs by RNaseA/PI staining based flow cytometry analysis (reference value: 25.88 %); assay type: functional
HEK-293T = experiment: Cytotoxicity against HEK293T cells assessed as reduction in cell viability at 15 uM incubated for 96 hrs by MTS assay relative to control; assay type: toxicity, cell-based; details: human
How it was run: (§2)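 Single-concentration MTS viability with DMSO vehicle control (final ≤0.1%) run in parallel. HEK293T: 3×10^3 cells/well, 15 µM for 96 h. HCT116 p53(-/-): 20 µM for 48 h. Compound added ~24 h after plating; MTS 0.5 mg/mL in fresh medium for 15–30 min, A490. Mean ± SD of three independent experiments, one-way ANOVA with Bonferroni test.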

SJSA-1 [11] = experiment: Induction of cell cycle arrest in human SJSA-1 cells assessed as accumulation of cells at G2/M phase at 15 uM incubated for 96 hrs by RNaseA/PI staining based flow cytometry analysis (reference value: 17.24 %); assay type: functional
SJSA-1 [12] = experiment: Induction of apoptosis in human SJSA-1 cells assessed as early apoptotic cells at 22.5 uM incubated for 96 hrs by Annexin V-FITC/7-AAD staining based flow cytometric analysis (reference value: 0.3%); assay type: functional
[13] = Antiproliferative activity against human HCT116-p53-null cells assessed as reduction in cell viability at 20 uM incubated for 48 hrs by MTS assay; assay type: functional; how it was run: as §2
SJSA-1 [14] = experiment: Induction of cell death in human SJSA-1 cells assessed as reduction in cell growth at 1.5 times IC50 incubated for 96 hrs by bright field microscopic analysis; assay type: functional, cell-based
How it was run: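 Brightfield microscopy of SJSA-1 cell morphology after 96 h with DMSO vehicle or compound.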

SJSA-1 [15] = experiment: Induction of apoptosis in human SJSA-1 cells assessed as late apoptotic cells at 22.5 uM incubated for 96 hrs by Annexin V-FITC/7-AAD staining based flow cytometric analysis (reference value: 0.6%); assay type: functional

Structure (SMILES): O=C1Nc2ccc(Br)cc2C12C(c1ccccc1)C(c1ccccc1)=NN2c1ccccc1 (stereo not drawn)
- IC50 [1]: 0.144 µM
- IC50 [2]: 0.295 µM

Structure (SMILES): O=C(O)C1=NN(C2CCCCC2)C2(C(=O)Nc3cc(Cl)ccc32)C1c1cccc(Cl)c1F (stereo not drawn)
- IC50 (HCT-116): > 100 µM

Structure (SMILES): CCOC(=O)C1=NN(C(C)(C)C)C2(C(=O)Nc3cc(Cl)ccc32)C1c1ccc(F)cc1 (stereo not drawn)
- IC50 (HCT-116): 49.9 µM

Structure (SMILES): O=C(NCCO)C1=NN(c2ccc(Cl)cc2)C2(C(=O)Nc3cc(Cl)ccc32)C1c1cccc(O)c1 (stereo not drawn)
- IC50 (HCT-116): > 50 µM

Structure (SMILES): CCOC(=O)C1=NN(C(C)(C)C)C2(C(=O)Nc3cc(Cl)c(F)cc32)C1c1cccc(F)c1 (stereo not drawn)
- IC50 (HCT-116): 41.9 µM

Further lines, with some results ahead:

- IC50 (LNCaP): 11.5 µM
- IC50 (SJSA-1 [3]): 17.4 µM
- IC50 (HCT-116): 20.9 µM
- IC50 (MCF7): 12.4 µM
Structure (SMILES): O=C(Nc1cccc(-n2cccn2)c1)C1=NN(c2ccc(Cl)cc2)C2(C(=O)Nc3cc(Cl)ccc32)C1c1cccc(O)c1 (stereo not drawn)

- IC50 (LNCaP): 10.7 µM
- IC50 (SJSA-1 [3]): 15.6 µM
- IC50 (HCT-116): 18 µM
- IC50 (MCF7): 15.6 µM
Structure (SMILES): CCOC(=O)C1=NN(c2ccc(Cl)cc2)C2(C(=O)Nc3cc(Cl)ccc32)C1c1cccc(Cl)c1F (stereo not drawn)
- Activity (SJSA-1 [4]): 6.67%
- viability at 15 µM (SJSA-1 [5]): 98.6%
- Activity (SJSA-1 [6]): 11.13%
- viability at 22.5 µM (SJSA-1 [7]): 92.7%
- Activity (SJSA-1 [8]): 82.19%
- Activity (SJSA-1 [9]): 67.51%
- Activity (SJSA-1 [10]): 21.48%
- Activity (HEK-293T): 24%
- Activity (SJSA-1 [11]): 11.01%
- Activity (SJSA-1 [12]): 2.9%
- Activity [13]: 13%
- Activity (SJSA-1 [14]): Active
- Activity (SJSA-1 [15]): 4.3%

- IC50 (HCT-116): 27 µM
Structure (SMILES): O=C(NCCc1ccc(O)cc1)C1=NN(c2ccc(Cl)cc2)C2(C(=O)Nc3cc(Cl)ccc32)C1c1cccc(O)c1 (stereo not drawn)

- IC50 (HCT-116): 37.2 µM
Structure (SMILES): O=C(NCC1(O)CCC1)C1=NN(c2ccc(Cl)cc2)C2(C(=O)Nc3cc(Cl)ccc32)C1c1cccc(O)c1 (stereo not drawn)

- IC50 (HCT-116): 30.2 µM
Structure (SMILES): CCOC(=O)C1=NN(C(C)(C)C)C2(C(=O)Nc3cc(Cl)ccc32)C1c1ccc(Cl)cc1 (stereo not drawn)

- IC50 (HCT-116): 32.1 µM
Structure (SMILES): CCOC(=O)C1=NN(C(C)(C)C)C2(C(=O)Nc3cc(Cl)ccc32)C1c1cccc(Cl)c1F (stereo not drawn)

- IC50 (HCT-116): 30.2 µM
Structure (SMILES): CC(C)(C)N1N=C(C(=O)NCCc2ccc(O)cc2)C(c2cccc(Cl)c2F)C12C(=O)Nc1cc(Cl)ccc12 (stereo not drawn)

- IC50 (HCT-116): 35.1 µM
Structure (SMILES): CCOC(=O)C1=NN(C(C)(C)C)C2(C(=O)Nc3cc(Cl)c(F)cc32)C1c1cccc(Cl)c1F (stereo not drawn)
